Measurements taken from ChEMBL document CHEMBL3992510, “Urea Derivatives of 2-Aryl-benzothiazol-5-amines: A New Class of Potential Drugs for Human African Trypanosomiasis” (J Med Chem, 2017).
Active and inactive are the calls of the source. No cut-off for these calls is given here.

Assays:
[1] = Stability in mouse liver microsomes assessed as compound remaining at 1.5 uM in presence of NADPH measured after 5 mins by liquid chromatography/tandem mass spectrometric analysis; format: ADME, microsome; conditions: read-out: Stability
Liver [2] = assay: Half life in human liver microsomes at 1.5 uM in presence of NADPH by liquid chromatography/tandem mass spectrometric analysis; format: ADME, microsome
[3] = Stability in human liver microsomes assessed as compound remaining at 1.5 uM in presence of NADPH measured after 5 mins by liquid chromatography/tandem mass spectrometric analysis; format: ADME, microsome; conditions: read-out: Stability
Method in brief: (§1)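 Pooled liver microsomes (0.5 mg/mL) are preincubated 5 min at 37 °C in 0.16 M KH2PO4 with 1 mM NADPH, then test compound is added at 1.5 μM. Aliquots are quenched with 4 volumes of acetonitrile at 0, 5, 10, 15, 30 and 60 min and analyzed by LC-MS/MS. Percent remaining at 5 or 60 min is given when t1/2 is outside the 5–60 min range. Controls: testosterone, dextromethorphan.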

Liver [4] = assay: Half life in mouse liver microsomes at 1.5 uM in presence of NADPH by liquid chromatography/tandem mass spectrometric analysis; format: ADME, microsome
[5] = Drug level in mouse brain at 5 mg/kg, ip administered as single dose measured at 1 hr post dose by liquid chromatography/tandem mass spectrometric analysis; format: ADME, organism-based; conditions: read-out: Drug uptake
Method in brief: (§2)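 Single ip dose of 5 mg/kg in 5% DMSO/7% Tween 80/3% EtOH in 0.9% saline, three mice per compound (six for one compound). At 1 h, plasma is separated by centrifugation and brain homogenized in acetonitrile. Both are quantified by LC-MS/MS, with brain corrected for 3% v/w blood. Brain/plasma ratio is reported as mean ± SEM.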

[6] = Selectivity index, ratio of EC50 for human CRL8155 cells to EC50 for Trypanosoma brucei brucei BF427; format: toxicity; conditions: read-out: Ratio EC50
HepG2 = assay: Cytotoxicity against human HepG2 cells assessed as growth inhibition after 48 hrs by Alamar blue assay; format: cell-based; conditions: for EC50: Homo sapiens, HepG2, 48 h; for EC90: human, hepg2, 48 h
Method in brief: (§3)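 CRL-8155 lymphoblasts or HepG2 hepatocellular carcinoma cells are exposed 48 h to serial compound dilutions in quadruplicate. Growth is read with Alamar Blue, and 50% and 90% inhibitory concentrations come from nonlinear regression. Quinacrine is the control.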

[7] = Stability in human liver microsomes assessed as compound remaining at 1.5 uM in presence of NADPH measured after 60 mins by liquid chromatography/tandem mass spectrometric analysis; format: ADME, microsome; conditions: read-out: Stability; method in brief: as §1
[8] = Selectivity index, ratio of EC50 for human HepG2 cells to EC50 for Trypanosoma brucei brucei BF427; format: toxicity; conditions: read-out: Ratio EC50
[9] = Drug level in mouse plasma at 5 mg/kg, ip administered as single dose measured at 1 hr post dose by liquid chromatography/tandem mass spectrometric analysis; format: ADME, organism-based; method in brief: as §2
[10] = system: Trypanosoma brucei brucei; assay: Antitrypanosomal activity against Trypanosoma brucei brucei BF427 assessed as growth inhibition measured after 48 hrs by Alamar blue assay; format: functional; conditions: BF427, 48 h
Method in brief: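 Bloodstream-form parasites in HMI-9 medium are exposed to serial compound dilutions in triplicate. Viability is read with Alamar Blue at 48 h. EC50 and EC90 come from nonlinear regression. Pentamidine isethionate is the control.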

[11] = Cytotoxicity against human CRL8155 cells assessed as growth inhibition after 48 hrs by Alamar blue assay; format: cell-based; conditions: for EC50: Homo sapiens, CRL8155, 48 h; for EC90: human, crl8155, 48 h; method in brief: as §3
[12] = Stability in mouse liver microsomes assessed as compound remaining at 1.5 uM in presence of NADPH measured after 60 mins by liquid chromatography/tandem mass spectrometric analysis; format: ADME, microsome; conditions: read-out: Stability; method in brief: as §1
[13] = AUC (0 to infinity) in mouse at 50 mg/kg, po administered as single dose via gavage as 7% Tween 80/3% EtOH/5% DMSO formulation by liquid chromatography/tandem mass spectrometric analysis; format: ADME, organism-based; parameters: dose 50 mg/kg, route oral, time infinity; conditions: in vivo
Method in brief: (§4)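 Single oral gavage dose of 50 mg/kg to groups of three mice, vehicle as in the line. Tail blood of 40 μL is taken into heparinized capillaries at time points out to as much as 32 h. It is spotted on dried-blood cards and quantified by LC-MS/MS. Values are means ± SEM of three mice.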

[14] = Ratio of drug level in brain to plasma in mouse at 5 mg/kg, ip administered as single dose measured at 1 hr post dose by liquid chromatography/tandem mass spectrometric analysis; format: ADME, organism-based; method in brief: as §2
[15] = Cmax in mouse at 50 mg/kg, po administered as single dose via gavage as 7% Tween 80/3% EtOH/5% DMSO formulation by liquid chromatography/tandem mass spectrometric analysis; format: ADME, organism-based; parameters: dose 50 mg/kg, route oral; conditions: in vivo; method in brief: as §4
[16] = system: Trypanosoma brucei brucei; assay: Anti-parasitic activity against Trypanosoma brucei brucei TREU667 infected in mouse assessed as reduction in parasitemia at 10 mg/kg, ip bid administered on day 21 to 30 post infection measured on day 180 by microscopic method; format: functional, organism-based

| remaining at 5 min, 1.5 µM [1] | t1/2 (Liver [2]) | remaining at 5 min, 1.5 µM [3] | t1/2 (Liver [4]) | concentration at 1 h [5] | remaining at 1 h, 1.5 µM [7] | concentration at 1 h [9] | EC50 [10] | EC90 [10] | AUC(0-inf) [13] | Structure (SMILES) | selectivity ratio [6] | EC50 (HepG2) | EC90 (HepG2) | selectivity ratio [8] | EC50 [11] | EC90 [11] | remaining at 1 h, 1.5 µM [12] | BPR [14] | Cmax [15] | Activity [16] |
| --- | --- | --- | --- | --- | --- | --- | --- | --- | --- | --- | --- | --- | --- | --- | --- | --- | --- | --- | --- | --- |
| 0% | < 5 min | 22% | < 5 min | – | – | – | – | – | – | O=C(NCCc1nc(-c2ccc(F)c(F)c2)cs1)N1CCCCC1 | – | – | – | – | – | – | – | – | – | – |
| – | – | – | 14 min | 4.25 µM | 66% | 2.61 µM | 0.0918 µM | 0.181 µM | 7.39 µM·h | O=C(Nc1ccc2sc(-c3ccc(F)c(F)c3)nc2c1)N1CCCC1 | 369 | > 50 µM | > 50 µM | > 545 | 33.9 µM | > 50 µM | – | – | – | – |
| 21% | < 5 min | 3.9% | < 5 min | – | – | – | 0.037 µM | 0.0586 µM | – | CC1CCCCN1C(=O)NCCc1nc(-c2cccc(F)c2)cs1 (stereo not given) | > 1350 | > 50 µM | > 50 µM | > 1350 | > 50 µM | > 50 µM | – | – | – | – |

More lines, now with the values behind:

| Structure (SMILES) | remaining at 5 min, 1.5 µM [1] | t1/2 (Liver [2]) | remaining at 5 min, 1.5 µM [3] | t1/2 (Liver [4]) | concentration at 1 h [5] | remaining at 1 h, 1.5 µM [7] | concentration at 1 h [9] | EC50 [10] | EC90 [10] | AUC(0-inf) [13] | selectivity ratio [6] | EC50 (HepG2) | EC90 (HepG2) | selectivity ratio [8] | EC50 [11] | EC90 [11] | remaining at 1 h, 1.5 µM [12] | BPR [14] | Cmax [15] | Activity [16] |
| --- | --- | --- | --- | --- | --- | --- | --- | --- | --- | --- | --- | --- | --- | --- | --- | --- | --- | --- | --- | --- |
| O=C(Nc1ccc2sc(-c3ccc(F)c(F)c3)nc2c1)N1C[C@@H](F)[C@H](F)C1 | – | – | – | – | 16.2 µM | 96% | 2.19 µM | 0.114 µM | 0.747 µM | 225 µM·h | > 238 | > 50 µM | > 50 µM | > 439 | 27.1 µM | > 50 µM | 67% | 7.71 | – | – |
| O=C(N/C=C/c1nc(-c2cccc(F)c2)cs1)N1CCCCC1 | – | < 5 min | 28% | 13 min | – | – | – | 0.0946 µM | 0.216 µM | – | > 529 | > 50 µM | > 50 µM | > 529 | > 50 µM | > 50 µM | – | – | – | – |
| O=C(Nc1ccc2sc(-c3ccc(F)c(F)c3)nc2c1)N1CCC(F)C1 (stereo not given) | – | > 60 min | – | > 60 min | 5.48 µM | 99% | 3.26 µM | 0.0519 µM | 0.0919 µM | 108 µM·h | > 963 | > 50 µM | > 50 µM | > 963 | > 50 µM | – | 52% | 2.11 | 10 µM | – |
| N=C(N)c1ccc(/N=N/Nc2ccc(C(=N)N)cc2)cc1 | – | – | – | – | – | – | – | – | – | – | – | – | – | – | – | – | – | – | – | inactive |
| O=C(NCCc1nc(-c2ccc(F)cc2F)cs1)N1CCCCC1 | 0% | < 5 min | 46% | < 5 min | – | – | – | – | – | – | – | – | – | – | – | – | – | – | – | – |
